Assay results taken from ChEMBL document CHEMBL1146230, “New analogues of the potent cytotoxic saponin OSW-1” (J Med Chem, 2007).

Columns and labels:
[1] = Cytotoxicity against mouse NIH 3T3 cells after 72 hrs; assay type: cell-based, NIH3T3; conditions: read-out: TCS50
Outline: (§1)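 Cells grown in DMEM with 10% fetal calf serum, 4 mM glutamine, penicillin/streptomycin, 37 °C, 5% CO2. About 1.25×10^5 cells/mL seeded and stabilized 3 h. Compounds added in DMSO as serial (usually 6- and 4-fold) dilutions, top well usually 50 µM, DMSO final ≤0.6%. After 72 h, Calcein AM for 1 h, fluorescence read. Survival taken vs DMSO controls; TCS50 from dose-response curves; mean ± SD of three experiments.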

HOS = experiment: Cytotoxicity against HOS cells after 72 hrs; assay type: functional, Homo sapiens; outline: as §1
K562 = experiment: Cytotoxicity against K562 cells after 72 hrs; assay type: functional, Homo sapiens; outline: as §1
CCRF-CEM = experiment: Cytotoxicity against CEM cells after 72 hrs; assay type: functional, Homo sapiens; outline: as §1
MCF7 = experiment: Cytotoxicity against MCF7 cells after 72 hrs; assay type: functional, Homo sapiens; outline: as §1
A549 = experiment: Cytotoxicity against A549 cells after 72 hrs; assay type: functional, Homo sapiens; outline: as §1
G-361 = experiment: Cytotoxicity against human G361 cells after 72 hrs; assay type: functional; outline: as §1
[2] = Cytotoxicity against ARN8 cells after 72 hrs; assay type: functional, Homo sapiens; outline: as §1
HeLa = experiment: Cytotoxicity against HeLa cells after 72 hrs; assay type: functional, Homo sapiens; outline: as §1

Compound	CC50 at 72 h [1]	TCS50 (HOS)	TCS50 (K562)	TCS50 (CCRF-CEM)	TCS50 (MCF7)	TCS50 (A549)	TCS50 (G-361)	TCS50 [2]	TCS50 (HeLa)
COc1ccc(C(=O)O[C@H]2[C@H](O[C@H]3C[C@H]4[C@@H]5CC=C6C[C@@H](O)CC[C@]6(C)[C@H]5CC[C@]4(C)[C@@]3(O)[C@H](C)C(=O)CCC(C)C)OC[C@@H](O)[C@@H]2O)cc1	> 50 µM	7200 nM	1800 nM	1000 nM	3500 nM	7200 nM	3500 nM	1500 nM	2300 nM
CCCC(=O)[C@@H](C)[C@@]1(O)[C@@H](O[C@@H]2OC[C@H](O)[C@@H](O[C@@H]3OC[C@@H](O)[C@H](O)[C@H]3OC(=O)c3ccc(OC)cc3)[C@@H]2OC(C)=O)C[C@H]2[C@@H]3CC=C4C[C@@H](O)CC[C@]4(C)[C@H]3CC[C@@]21C	> 50 µM	140 nM	1.4 nM	0.5 nM	90 nM	0.9 nM	3100 nM	3 nM	12 nM
COc1ccc(C(=O)O[C@H]2[C@H](O[C@@H]3[C@@H](OC(C)=O)[C@H](O[C@H]4C[C@H]5[C@@H]6CC=C7C[C@@H](O)CC[C@]7(C)[C@H]6CC[C@]5(C)[C@@]4(O)[C@H](C)C(=O)CCC(C)C)OC[C@@H]3O)OC[C@@H](O)[C@@H]2O)cc1	> 50 µM	40 nM	0.8 nM	0.3 nM	50 nM	0.5 nM	1000 nM	4 nM	8 nM
CC(=O)O[C@H]1[C@H](O[C@H]2C[C@H]3[C@@H]4CC=C5C[C@@H](O)CC[C@]5(C)[C@H]4CC[C@]3(C)[C@@]2(O)[C@H](C)C(=O)CCC(C)C)OC[C@H](O)[C@@H]1O	> 50 µM	4200 nM	430 nM	200 nM	1300 nM	4200 nM	2200 nM	1950 nM	570 nM
CCCCCC(=O)[C@@H](C)[C@@]1(O)[C@@H](O[C@@H]2OC[C@H](O)[C@H](O[C@@H]3OC[C@@H](O)[C@H](O)[C@H]3OC(=O)c3ccc(OC)cc3)[C@H]2OC(C)=O)C[C@H]2[C@@H]3CC=C4C[C@@H](O)CC[C@]4(C)[C@H]3CC[C@@]21C	> 50 µM	42 nM	0.7 nM	0.2 nM	40 nM	0.5 nM	1400 nM	0.6 nM	8 nM
CCCCCOC[C@@H](C)[C@@]1(O)[C@@H](O[C@@H]2OC[C@H](O)[C@H](O[C@@H]3OC[C@@H](O)[C@H](O)[C@H]3OC(=O)c3ccc(OC)cc3)[C@H]2OC(C)=O)C[C@H]2[C@@H]3CC=C4C[C@@H](O)CC[C@]4(C)[C@H]3CC[C@@]21C	> 50 µM	1800 nM	<400 nM	<200 nM	860 nM	<200 nM	1900 nM	<400 nM	350 nM
COc1ccc(C(=O)O[C@H]2[C@H](O[C@@H]3[C@@H](OC(C)=O)[C@H](O[C@@H](CCC(C)C)[C@@H](C)[C@@]4(O)C(=O)C[C@H]5[C@@H]6CC=C7C[C@@H](O)CC[C@]7(C)[C@H]6CC[C@@]54C)OC[C@@H]3O)OC[C@@H](O)[C@@H]2O)cc1	> 50 µM	11700 nM	430 nM	280 nM	3400 nM	480 nM	14400 nM	500 nM	1000 nM
COc1cccc2c1C(=O)c1c(O)c3c(c(O)c1C2=O)C[C@@](O)(C(C)=O)C[C@@H]3O[C@H]1C[C@H](N)[C@H](O)[C@H](C)O1 [DAUNORUBICIN]	–	330 nM	230 nM	62 nM	140 nM	–	670 nM	–	670 nM
